Columns and labels:
[1] = molecular target: T1, human FPR1 (Homo sapiens, UniProt P21462); test: Ca2+ mobilization; assay type: cell-based; conditions: for Ca+2 mobilization FPR1-HL60 efficacy: normalized to 5 nM fMLF = 100%
T1 sequence (P21462 1-350): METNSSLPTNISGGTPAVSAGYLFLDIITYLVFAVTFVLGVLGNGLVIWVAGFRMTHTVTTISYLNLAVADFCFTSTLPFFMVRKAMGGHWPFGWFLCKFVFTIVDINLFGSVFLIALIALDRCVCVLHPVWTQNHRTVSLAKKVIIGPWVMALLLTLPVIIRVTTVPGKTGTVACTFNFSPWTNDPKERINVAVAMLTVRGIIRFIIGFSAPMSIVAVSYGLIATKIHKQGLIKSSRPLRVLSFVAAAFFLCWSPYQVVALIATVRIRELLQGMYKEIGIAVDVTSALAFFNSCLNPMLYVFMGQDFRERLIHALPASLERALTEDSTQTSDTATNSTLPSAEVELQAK
Summary of the method: (§1)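 FPR1- or FPR2-stably transfected HL-60 cells were kept in RPMI 1640 with 10% FCS and G418. Cells were loaded with Fluo-4 AM (1.25 µg/mL final) for 30 min at 37 °C in the dark, then put in HBSS with Ca²⁺/Mg²⁺ at 2×10⁵ cells/well. After test compound addition, fluorescence (ex 485/em 538 nm) was read every 5 s for 240 s at room temperature. Peak change over baseline was normalized to 5 nM fMLF (FPR1) or 5 nM WKYMVM (FPR2). Runs were in triplicate, with EC50 from nonlinear regression of 5–6 points.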

[2] = tested on: mouse microglial N9 cells; test: ROS production in LPS-stimulated N9 cells; assay type: cell-based; conditions: for reduction in cellular ROS level (dose dependence): N9 cells stimulated with LPS, 0.1 and 1 μM; for reduction in ROS production: N9 cells, 24 h co-incubation with LPS, compound 0.1 μM, p<0.05
Summary of the method: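 N9 microglia seeded at 25,000 cells/well; after 3–4 h, LPS 300 ng/mL added alone or with test compound (0.1 or 1 μM), then 24 h at 37 °C. H2DCF-DA (10 μM final) added for 30 min, wells washed 3× in ice-cold PBS, read in saline at ex 480/em 520 nm. Increase over basal fluorescence; mean ± standard error, ≥3 biological replicates; one-way ANOVA with paired two-tailed t-tests, p<0.05.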

[3] = ROS scavenging in cell-free non-enzymatic O2·−-generating system; conditions: concentrations up to 20 μM; data not shown
Summary of the method: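 Superoxide generated non-enzymatically from phenazine methosulfate plus NADH in 0.05 M phosphate buffer, pH 7.5, with or without test compound. Detection by NBT reduction to monoformazan, followed at 560 nm and 25 °C on a plate spectrophotometer. The rate of absorbance change was taken as the read-out.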

[4] = tested on: N9 cells; test: MTT cytotoxicity assay in N9 cells; assay type: cell-based; conditions: Mus musculus, N9, 24 h, read-out: MTT EC50
Summary of the method: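 Murine N9 microglia were grown in IMDM with 5% FBS and 2 mM glutamine at 37 °C in 5% CO₂, and seeded at 20,000 cells/well. Next day, test compound was added at 5–6 concentrations (10⁻⁸–10⁻⁴ M) in triplicate, with a DMSO vehicle control. After 24 h, MTT (0.5 mg/mL) was added for 3–4 h at 37 °C. Formazan was dissolved in DMSO/EtOH 1:1 and read at 570 and 630 nm. EC50 came from a nonlinear fit of percent absorbance change against log concentration.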

[5] = molecular target: T2, human FPR2 (Homo sapiens, UniProt P25090); assay type: cell-based; conditions: for Ca+2 mobilization FPR2-HL60 max. inhibition: desensitization, pretreatment, then WKYMVM 5 nM
T2 sequence (P25090 1-351): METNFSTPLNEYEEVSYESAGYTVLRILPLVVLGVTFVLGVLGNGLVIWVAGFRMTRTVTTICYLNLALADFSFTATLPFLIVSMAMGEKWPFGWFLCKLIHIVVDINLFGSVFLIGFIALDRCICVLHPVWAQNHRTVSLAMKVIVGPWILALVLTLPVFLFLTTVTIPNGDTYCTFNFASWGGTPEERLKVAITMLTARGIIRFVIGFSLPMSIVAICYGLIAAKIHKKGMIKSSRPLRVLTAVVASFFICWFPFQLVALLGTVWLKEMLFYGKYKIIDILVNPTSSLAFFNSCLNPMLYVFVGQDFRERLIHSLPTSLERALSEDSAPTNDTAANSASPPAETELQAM
Summary of the method: (§2)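 Fluo-4-loaded transfected HL-60 cells in HBSS⁺ were pretreated with DMSO vehicle or graded test compound concentrations while Ca²⁺ flux was monitored. The same wells were then challenged with 5 nM fMLF (FPR1 cells) or 5 nM WKYMVM (FPR2 cells). The second Ca²⁺ response (ex 485/em 538 nm, every 5 s for 240 s, room temperature) was taken as the measure of desensitization. Each compound was run in triplicate, with dose-response curves fitted by nonlinear regression.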

[6] = molecular target: T1, human FPR1; test: Desensitization: inhibition of fMLF-induced Ca2+ mobilization in FPR1-HL60 cells; assay type: cell-based
Summary of the method: as §2

[7] = molecular target: T2, human FPR2; test: Ca2+ mobilization; assay type: cell-based; conditions: for Ca+2 mobilization FPR2-HL60 efficacy: normalized to 5 nM WKYMVM = 100%
Summary of the method: as §1

[8] = tested on: FPR2; conditions: FPR2 agonist WKYMVm; cited from earlier work
[9] = molecular target: FPR2; conditions: read-out: Ki value at FPR2; cited from earlier work
[10] = tested on: ear edema; conditions: cited from earlier work
[11] = tested on: FPR2; conditions: cited from earlier work
[12] = tested on: FPR2; conditions: read-out: FPR2 desensitization IC50; cited from earlier work

| Compound | Ca+2 mobilization FPR1-HL60 efficacy [1] [%] | reduction in cellular ROS level (dose dependence) [2] | reduction in ROS production [2] | direct ROS scavenging activity [3] | EC50 [4] [nM] | Ca+2 mobilization FPR2-HL60 max. inhibition [5] [%] | Ca+2 mobilization FPR2-HL60 efficacy [7] [%] | further results |
| --- | --- | --- | --- | --- | --- | --- | --- | --- |
| O=C(Nc1ccc(Br)cc1)N[C@H](Cc1ccc(O)cc1)C(=O)NC1CCCCNC1=O (stereo partly drawn) [(2R)-46, (2R)-2-[3-(4-Bromophenyl)ureido]-3-(4-hydroxyphenyl)-N-(2-oxoazepan-3-yl)propanamide] | 110 | dose-dependent reduction in cellular ROS level | statistically significant reduction in ROS production | none of the tested compounds demonstrated ROS scavenging activity | > 100000 | 100 | 140 | EC50 [1]: 820 ± 370 nM; FPR2 desensitization / block of agonist-induced Ca2+ mobilization, in words ([5]; FPR2-HL60 cells, WKYMVM): able to induce desensitization; FPR1 desensitization / inhibition of fMLF-induced Ca2+ mobilization, in words ([6]; FPR1-HL60 cells, fMLF): able to induce FPR1 desensitization; Ca+2 mobilization FPR1-HL60 max. inhibition ([6]; desensitization, pretreatment, then fMLF 5 nM): 85%; EC50 [7]: 350 ± 120 nM |
| N#Cc1ccc(C[C@@H](NC(=O)Nc2ccc(O)cc2)C(=O)NCC2(c3ccccc3)CC2)cc1 [(R)-24, (R)-3-(4-Cyanophenyl)-2-[3-(4-hydroxyphenyl)ureido]-N-[(1-phenylcyclopropyl)methyl]propanamide] |  |  |  |  | > 100000 |  |  |  |
| COc1ccc(NC(=O)N[C@H](Cc2ccc(O)cc2)C(=O)NCC2(c3ccccc3)CC2)cc1 [(R)-25, (R)-3-(4-Hydroxyphenyl)-2-[3-(4-methoxyphenyl)ureido]-N-[(1-phenylcyclopropyl)methyl]propanamide] | 55 | dose-dependent reduction in cellular ROS level | statistically significant reduction in ROS production | none of the tested compounds demonstrated ROS scavenging activity | > 100000 | 75 | 90 |  |
| CCCCOc1ccc(C(=O)NN2C(=O)c3ccccc3NC2c2ccc(O)cc2)cc1 (stereo not drawn) [Compound 6, Quin C7] |  |  |  |  |  |  |  | inhibition of chemotaxis induced by WKYMVm [8]: inhibited; Ki [9]: 6700 nM; arachidonic acid-induced ear edema [10]: inhibited arachidonic acid-induced ear edema; inhibition of Ca2+ flux induced by WKYMVm ([11]; FPR2 agonist WKYMVm): inhibited; activation of Ca2+ flux ([11]; FPR2 transfected cells): did not activate Ca^2+ flux |
| CCCCOc1ccc(C(=O)NN2C(=O)c3ccccc3NC2c2ccc(OC)cc2)cc1 (stereo not drawn) [Quin C1, reference compound] |  |  | statistically significant reduction in ROS production |  |  |  |  | IC50 [12]: 40 nM |

— article PMC5909973 (ChemMedChem, 2017)
